Key:
Adenosine receptor A1 = target: T1, Adenosine receptor A1 (Homo sapiens, UniProt P30542); test: Displacement of [3H]DPCPX from human adenosine A1 receptor expressed in CHO cells after 120 mins by scintillation counter; assay type: cell-based
T1 sequence (P30542 whole entry): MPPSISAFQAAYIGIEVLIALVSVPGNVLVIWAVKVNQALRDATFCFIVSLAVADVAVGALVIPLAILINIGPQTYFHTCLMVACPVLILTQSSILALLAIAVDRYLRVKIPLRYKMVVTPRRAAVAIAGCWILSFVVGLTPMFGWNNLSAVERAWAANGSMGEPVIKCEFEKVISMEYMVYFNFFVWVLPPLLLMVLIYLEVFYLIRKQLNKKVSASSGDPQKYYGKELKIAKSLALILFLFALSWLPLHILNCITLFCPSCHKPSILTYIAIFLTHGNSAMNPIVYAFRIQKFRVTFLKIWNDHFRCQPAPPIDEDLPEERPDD
Summary of the method: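 Membranes from CHO cells expressing human A1 (50 μg protein), in 50 mM Tris-HCl pH 7.4, pretreated with adenosine deaminase 2 IU/mL. [³H]DPCPX 1 nM, 6–8 test concentrations, 120 min at 25 °C. Nonspecific binding with 1 μM DPCPX. GF/B filtration. Ki by Cheng–Prusoff.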

Adenosine receptor A2a = Adenosine receptor A2a (Homo sapiens, UniProt P29274); test: Displacement of [3H]ZM241385 from human adenosine A2A receptor expressed in CHO cells after 60 mins by scintillation counter; assay type: cell-based
Summary of the method: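 Membranes from CHO cells expressing human A2A (50 μg protein), in 50 mM Tris-HCl, 10 mM MgCl2, pH 7.4, adenosine deaminase pretreated. [³H]ZM241385 2 nM, 6–8 concentrations, 60 min at 4 °C. Nonspecific binding with 1 μM ZM241385. Filtration, scintillation counting. Ki by Cheng–Prusoff. 3–4 experiments in duplicate.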

Adenosine receptor A3 [1] = target: T2, Adenosine receptor A3 (Homo sapiens, UniProt P0DMS8); test: Displacement of [3H]MRE-3008-F20 from human adenosine A3 receptor expressed in CHO cells after 120 mins by scintillation counter; assay type: cell-based
T2 sequence (P0DMS8 whole entry): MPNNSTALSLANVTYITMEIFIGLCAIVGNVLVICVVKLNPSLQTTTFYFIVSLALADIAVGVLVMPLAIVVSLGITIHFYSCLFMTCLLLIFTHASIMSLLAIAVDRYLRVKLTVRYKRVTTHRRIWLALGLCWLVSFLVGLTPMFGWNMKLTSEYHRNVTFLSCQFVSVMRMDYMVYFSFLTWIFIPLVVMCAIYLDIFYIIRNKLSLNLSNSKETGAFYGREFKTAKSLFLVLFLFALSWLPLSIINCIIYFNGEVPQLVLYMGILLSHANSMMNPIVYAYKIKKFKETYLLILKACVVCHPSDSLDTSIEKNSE

Adenosine receptor A2b = target: T3, Adenosine receptor A2b (Homo sapiens, UniProt P29275); test: Antagonist activity at human adenosine A2B receptor expressed in CHO cells assessed as inhibition of NECA-induced cAMP production; assay type: functional, cell-based
T3 sequence (P29275 whole entry): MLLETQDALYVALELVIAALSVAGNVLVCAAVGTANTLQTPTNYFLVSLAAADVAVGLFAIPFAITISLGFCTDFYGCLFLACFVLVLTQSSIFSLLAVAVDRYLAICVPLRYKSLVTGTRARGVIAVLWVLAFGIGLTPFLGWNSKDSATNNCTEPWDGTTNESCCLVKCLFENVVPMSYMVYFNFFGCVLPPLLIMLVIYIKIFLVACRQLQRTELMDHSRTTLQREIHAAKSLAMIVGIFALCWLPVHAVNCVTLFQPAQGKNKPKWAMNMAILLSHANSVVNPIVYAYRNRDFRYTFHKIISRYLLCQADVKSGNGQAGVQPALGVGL
Summary of the method: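 Intact CHO cells (1 × 10⁶/assay) expressing human A2B, in buffer pH 7.4 with 2 IU/mL adenosine deaminase and Ro 20-1724. Preincubated 10 min at 37 °C. NECA 100 nM stimulus. Stopped with cold 6% TCA, ether-extracted, cAMP measured by competition protein binding with [³H]cAMP. IC50 from sigmoid nonlinear regression.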

Adenosine receptor A3 [2] = target: T2, Adenosine receptor A3; test: Antagonist activity at human adenosine A3 receptor expressed in CHO cells assessed as forskolin/C1-IB-MECA-induced inhibition of cAMP production; assay type: functional, cell-based
Summary of the method: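 Intact CHO cells (1 × 10⁶/assay) expressing human A3, in buffer pH 7.4 with 2 IU/mL adenosine deaminase and Ro 20-1724. Preincubated 10 min at 37 °C. Forskolin 1 μM with Cl-IB-MECA 100 nM. Stopped with cold 6% TCA, cAMP measured by [³H]cAMP competition protein binding. IC50 by sigmoid nonlinear regression.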

[3] = Solubility of the compound in water at pH 7.4; assay type: physicochemical
Summary of the method: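 Hydrochloride salts, solubility measured in phosphate-buffered saline at pH 7.4.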

[4] = target: Adenosine receptors; A1 & A3 (Homo sapiens) (UniProt P30542+P0DMS8); test: Selectivity ratio of Ki for human adenosine A1 receptor to Ki for human adenosine A3 receptor

Adenosine receptor A2a, sequence (P29274 whole entry): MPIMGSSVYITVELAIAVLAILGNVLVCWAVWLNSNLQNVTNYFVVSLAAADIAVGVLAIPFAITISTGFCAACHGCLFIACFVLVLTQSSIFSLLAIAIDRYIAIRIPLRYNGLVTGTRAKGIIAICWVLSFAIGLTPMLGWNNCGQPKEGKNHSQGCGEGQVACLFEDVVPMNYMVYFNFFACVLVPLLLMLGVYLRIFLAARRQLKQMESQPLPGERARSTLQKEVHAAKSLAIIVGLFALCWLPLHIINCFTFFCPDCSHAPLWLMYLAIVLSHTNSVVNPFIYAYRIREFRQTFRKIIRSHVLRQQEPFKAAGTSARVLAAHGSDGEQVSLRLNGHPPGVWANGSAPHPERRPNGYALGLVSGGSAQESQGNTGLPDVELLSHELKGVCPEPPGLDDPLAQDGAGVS

Compound | Ki (Adenosine receptor A1) | Ki (Adenosine receptor A2a) | Ki (Adenosine receptor A3 [1]) | IC50 (Adenosine receptor A2b) | IC50 (Adenosine receptor A3 [2]) | solubility [3] | Ratio Ki [4]
CC(C)NC(=O)N1CCC(NC(=O)Nc2nc3nn(C)cc3c3nc(-c4ccco4)nn23)CC1 | 1320 nM | > 5000 nM | 9.8 nM | > 5000 nM | 34 nM |  | 
C=CCN1CCC(NC(=O)Nc2nc3nn(C)cc3c3nc(-c4ccco4)nn23)CC1 | 3360 nM | 1420 nM | 51 nM | > 5000 nM | 212 nM |  | 
Cn1cc2c(nc(NC(=O)NC3CCN(C(=O)NCc4ccc(F)cc4)CC3)n3nc(-c4ccco4)nc23)n1 | 408 nM | 3260 nM | 4.9 nM | 1040 nM | 15 nM |  | 
Cn1cc2c(nc(NC(=O)NC3CCN(Cc4ccc([N+](=O)[O-])cc4)CC3)n3nc(-c4ccco4)nc23)n1 | 371 nM | > 5000 nM | 12.4 nM | > 5000 nM | 42 nM |  | 
Cn1cc2c(nc(NC(=O)NC3CCN(Cc4ccncc4)CC3)n3nc(-c4ccco4)nc23)n1 | 1190 nM | > 5000 nM | 39 nM | > 5000 nM | 166 nM |  | 
C#CCN1CCC(NC(=O)Nc2nc3nn(C)cc3c3nc(-c4ccco4)nn23)CC1 | 802 nM | 789 nM | 25 nM | > 5000 nM | 105 nM |  | 
Cn1cc2c(nc(NC(=O)NC3CCN(C(=O)NCc4ccc(Cl)cc4)CC3)n3nc(-c4ccco4)nc23)n1 | 614 nM | 1140 nM | 25 nM | 505 nM | 90 nM |  | 
CCOC(=O)CN1CCC(NC(=O)Nc2nc3nn(C)cc3c3nc(-c4ccco4)nn23)CC1 | 348 nM | 1080 nM | 12.2 nM | > 5000 nM | 41 nM |  | 
Cn1cc2c(nc(NC(=O)NC3CCN(C(=O)NCCc4ccccc4)CC3)n3nc(-c4ccco4)nc23)n1 | 182 nM | 1840 nM | 6.8 nM | 1760 nM | 23 nM |  | 
Cn1cc2c(nc(NC(=O)NC3CCN(C(=O)NCc4ccccc4)CC3)n3nc(-c4ccco4)nc23)n1 | 525 nM | > 5000 nM | 8.1 nM | 1110 nM | 29 nM |  | 
CN1CCN(C(=O)N2CCC(NC(=O)Nc3nc4nn(C)cc4c4nc(-c5ccco5)nn34)CC2)CC1 | 1120 nM | 1280 nM | 31 nM | 2140 nM | 120 nM |  | 
Cn1cc2c(nc(NC(=O)NC3CCN(Cc4ccccc4)CC3)n3nc(-c4ccco4)nc23)n1 | 703 nM | 526 nM | 30 nM | 2060 nM | 121 nM |  | 
COc1ccc(CNC(=O)N2CCC(NC(=O)Nc3nc4nn(C)cc4c4nc(-c5ccco5)nn34)CC2)cc1 | 635 nM | > 5000 nM | 10.4 nM | 3240 nM | 34 nM |  | 
Cn1cc2c(nc(NC(=O)NC3CCNCC3)n3nc(-c4ccco4)nc23)n1 | > 5000 nM | > 5000 nM | 65 nM | 2430 nM | 262 nM |  | 
Cn1cc2c(nc(NC(=O)NC3CCN(Cc4ccc(C#N)cc4)CC3)n3nc(-c4ccco4)nc23)n1 | 166 nM | 2220 nM | 11.8 nM | > 5000 nM | 40 nM |  | 14
Cl.Cn1cc2c(nc(NC(=O)Nc3ccncc3)n3nc(-c4ccco4)nc23)n1 |  |  |  |  |  | < 100 µg/mL | 

More lines, now with the values ahead:

Ki (Adenosine receptor A1) | Ki (Adenosine receptor A2a) | Ki (Adenosine receptor A3 [1]) | IC50 (Adenosine receptor A2b) | IC50 (Adenosine receptor A3 [2]) | solubility [3] | Ratio Ki [4] | Compound
1300 nM | 1860 nM | 21 nM | 3240 nM | 82 nM |  |  | Cn1cc2c(nc(NC(=O)NC3CCN(C(=O)Nc4ccncc4)CC3)n3nc(-c4ccco4)nc23)n1
744 nM | > 5000 nM | 9.3 nM | > 5000 nM | 30 nM |  |  | Cn1cc2c(nc(NC(=O)NC3CCN(C(=O)NC4CCCC4)CC3)n3nc(-c4ccco4)nc23)n1
805 nM | > 5000 nM | 7.7 nM | > 5000 nM | 26 nM |  |  | Cn1cc2c(nc(NC(=O)NC3CCN(C(=O)NC4CCCCCC4)CC3)n3nc(-c4ccco4)nc23)n1
 |  |  |  |  | 15000 µg/mL |  | CN1CCC(NC(=O)Nc2nc3nn(C)cc3c3nc(-c4ccco4)nn23)CC1.Cl
1050 nM | > 5000 nM | 24 nM | > 5000 nM | 82 nM |  |  | Cn1cc2c(nc(NC(=O)NC3CCN(Cc4ccc(F)cc4)CC3)n3nc(-c4ccco4)nc23)n1
761 nM | > 5000 nM | 13.7 nM | > 5000 nM | 44 nM |  |  | Cn1cc2c(nc(NC(=O)NC3CCN(C(=O)NC4CCCCC4)CC3)n3nc(-c4ccco4)nc23)n1
3410 nM | > 5000 nM | 9.7 nM | > 5000 nM | 30 nM | 8000 µg/mL | 351 | Cl.Cn1cc2c(nc(NC(=O)NC3CCN(CC4CCCCC4)CC3)n3nc(-c4ccco4)nc23)n1
724 nM | > 5000 nM | 26 nM | > 5000 nM | 91 nM |  |  | Cn1cc2c(nc(NC(=O)NC3CCN(Cc4ccc(Cl)cc4)CC3)n3nc(-c4ccco4)nc23)n1
> 5000 nM | > 5000 nM | 253 nM | > 5000 nM | 910 nM |  |  | CN1CCC(NC(=O)Nc2nc3nn(C)cc3c3nc(-c4ccco4)nn23)CC1
1500 nM | > 5000 nM | 30 nM | > 5000 nM | 116 nM |  |  | CCNC(=O)N1CCC(NC(=O)Nc2nc3nn(C)cc3c3nc(-c4ccco4)nn23)CC1
112 nM | 1640 nM | 14.5 nM | 1540 nM | 46 nM |  | 7.7 | Cn1cc2c(nc(NC(=O)NC3CCN(C(=O)NCCCc4ccccc4)CC3)n3nc(-c4ccco4)nc23)n1
1160 nM | > 5000 nM | 13.3 nM | > 5000 nM | 45 nM |  | 87 | COc1ccc(CN2CCC(NC(=O)Nc3nc4nn(C)cc4c4nc(-c5ccco5)nn34)CC2)cc1
1330 nM | > 5000 nM | 44 nM | > 5000 nM | 180 nM |  |  | Cn1cc2c(nc(NC(=O)NC3CCN(Cc4cccnc4)CC3)n3nc(-c4ccco4)nc23)n1
396 nM | 2810 nM | 3.9 nM | 2120 nM | 12 nM |  |  | Cc1ccc(CNC(=O)N2CCC(NC(=O)Nc3nc4nn(C)cc4c4nc(-c5ccco5)nn34)CC2)cc1
 |  |  |  |  | 8000 µg/mL |  | Cl.Cn1cc2c(nc(NC(=O)NC3CCN(Cc4ccc(F)cc4)CC3)n3nc(-c4ccco4)nc23)n1
 |  |  |  |  | 8000 µg/mL |  | C#CCN1CCC(NC(=O)Nc2nc3nn(C)cc3c3nc(-c4ccco4)nn23)CC1.Cl
1480 nM | > 5000 nM | 13.8 nM | > 5000 nM | 50 nM |  | 107 | Cc1ccc(CN2CCC(NC(=O)Nc3nc4nn(C)cc4c4nc(-c5ccco5)nn34)CC2)cc1
2790 nM | 1190 nM | 71 nM | > 5000 nM | 301 nM |  |  | CCCN1CCC(NC(=O)Nc2nc3nn(C)cc3c3nc(-c4ccco4)nn23)CC1

Source: ChEMBL document CHEMBL2069218, “Water-soluble pyrazolo[4,3-e][1,2,4]triazolo[1,5-c]pyrimidines as human A₃ adenosine receptor antagonists” (J Med Chem, 2012)
